The source of these data is ChEMBL document CHEMBL1909519, “L-Proline anchored multicomponent synthesis of novel pyrido[2,3-a]carbazoles; investigation of in vitro antimicrobial, antioxidant, cytotoxicity and structure activity relationship studies” (Eur J Med Chem, 2011).

Experiment [1] deals with Staphylococcus aureus. Put plainly: Antibacterial activity against Staphylococcus aureus after 24 hrs by agar disk diffusion assay. Format: functional. The method in brief: (§1)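 Agar well diffusion on nutrient agar against Gram-positive clinical isolates (PSG Hospital, Coimbatore). Compounds in DMSO tested at 0 (control), 25, 50, 75, 100; DMSO as solvent and negative control; ciprofloxacin ([…]) as positive control. Plates incubated 37 ± 2 °C, 24 h; zone of inhibition diameter read in mm.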
A general note: In agar diffusion tests the substance spreads into inoculated agar from a disc or well.

For experiment [2], the system named is Enterococcus faecalis. The experiment can be described thus: Antibacterial activity against Enterococcus faecalis after 24 hrs by agar disk diffusion assay. Type of experiment: functional. The method in brief: as §1
Experiment [3] deals with SK-OV-3. Put plainly: Cytotoxicity against human SKOV3 cells after 48 hrs by SRB assay. Type of experiment: functional, cell-based. Conditions: SK-OV-3, 48 h; call rule not given here. An outline of the steps:
(§2)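 Cells in RPMI-1640 with 10% heat-inactivated FBS, 1 mM NaHCO3, 2 mM L-glutamine, 37 °C, 5% CO2; seeded (B16F10 5 × 10⁴ cells/mL, others 1 × 10⁵ cells/mL), 24 h, then compounds in DMSO at 1.56–50 for 48 h, triplicate wells. TCA fixation, SRB staining 30 min, tris extraction, OD 520 nm; IC50 by linear regression, mean ± SD of three independent experiments; cisplatin positive control.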
For orientation: Sulforhodamine B stains cellular protein and so reports cell mass.

Experiment [4] concerns HCT-15. Put plainly: Cytotoxicity against human HCT15 cells up to 50 ug/ml after 48 hrs by SRB assay. Type of experiment: functional, cell-based. An outline of the steps:
as §2

Experiment [5] relates to Escherichia coli. The experiment can be described thus: Antibacterial activity against Escherichia coli at 25 ug/ml after 24 hrs by agar disk diffusion assay. Format: functional. Conditions: read-out: DIZ. The method in brief:
(§3)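 Gram-negative clinical isolates (PSG Hospital, Coimbatore) tested by agar well diffusion on nutrient agar. Compounds dissolved in DMSO at 0 (control), 25, 50, 75, 100; DMSO was the negative control and ciprofloxacin ([…]) the positive control. Incubation 37 ± 2 °C for 24 h, then inhibition zone diameter measured in mm.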

Experiment [6] deals with Staphylococcus aureus. Put plainly: Antibacterial activity against Staphylococcus aureus at 25 ug/ml after 24 hrs by agar disk diffusion assay. Conditions: read-out: DIZ. Type of experiment: functional. An outline of the steps: as §1
Experiment [7] deals with B16-F10. The experiment can be described thus: Cytotoxicity against mouse B16F10 cells after 48 hrs by SRB assay. Particulars: B16-F10, 48 h. Type of experiment: functional, cell-based. The method in brief: as §2
The test system of experiment [8] is Klebsiella pneumoniae. Put plainly: Antibacterial activity against Klebsiella pneumoniae at 25 ug/ml after 24 hrs by agar disk diffusion assay. Format: functional. Particulars: read-out: DIZ. The method in brief: as §3
Experiment [9] relates to Candida albicans. Put plainly: Antifungal activity against Candida albicans at 25 ug/ml after 48 hrs by agar disk diffusion assay. Format: functional. Conditions: read-out: DIZ. An outline of the steps:
(§4)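 Fungal isolates (PSG Hospital, Coimbatore) grown on Sabouraud dextrose agar; agar well diffusion with compounds in DMSO at 0 (control), 25, 50, 75, 100. DMSO negative control, fluconazole ([…]) positive control. Plates held 28 ± 2 °C for 48 h; zone of inhibition diameter recorded in mm.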

The test system of experiment [10] is Aspergillus niger. The experiment can be described thus: Antifungal activity against Aspergillus niger at 25 ug/ml after 48 hrs by agar disk diffusion assay. Conditions: read-out: DIZ. Type of experiment: functional. An outline of the steps:
as §4

Experiment [11] relates to Candida albicans. The experiment can be described thus: Antifungal activity against Candida albicans after 48 hrs by agar disk diffusion assay. Format: functional. The method in brief: as §4
The subject of experiment [12] is Aspergillus niger. The experiment can be described thus: Antifungal activity against Aspergillus niger after 48 hrs by agar disk diffusion assay. Format: functional. The method in brief: as §4
Experiment [13] deals with A549. Put plainly: Cytotoxicity against human A549 cells after 48 hrs by SRB assay. Type of experiment: functional, cell-based. Particulars: A549, 48 h. The method in brief:
as §2

The test system of experiment [14] is Klebsiella pneumoniae. Put plainly: Antibacterial activity against Klebsiella pneumoniae after 24 hrs by agar disk diffusion assay. Type of experiment: functional. An outline of the steps:
as §3

For experiment [15], the system named is Radical scavenging activity. Put plainly: Antioxidant activity assessed as DPPH radical scavenging activity after 30 mins by micro plate reader. Format: functional. The method in brief:
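DPPH assay: various compound concentrations brought to volume with ethanol, mixed with 0.1 mM ethanolic DPPH alongside vitamin C standard; shaken 30 min at 24 °C, absorbance read at 517 nm; concentration giving 50% decrease determined.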
A general note: Loss of DPPH colour is used to gauge radical scavenging.

Experiment [16] has as its system Enterococcus faecalis. The experiment can be described thus: Antibacterial activity against Enterococcus faecalis at 25 ug/ml after 24 hrs by agar disk diffusion assay. Format: functional. Particulars: read-out: DIZ. An outline of the steps:
as §1

In experiment [17] the test system is Escherichia coli. Put plainly: Antibacterial activity against Escherichia coli after 24 hrs by agar disk diffusion assay. Type of experiment: functional. The method in brief:
as §3

Experiment [18] in a line: Cytotoxicity against human SK-MEL-12 cells after 48 hrs by SRB assay. Type of experiment: functional, cell-based. An outline of the steps:
as §2

Experiment [19] can be described thus: Cytotoxicity against human SK-MEL-12 cells up to 50 ug/ml after 48 hrs by SRB assay. Format: functional, cell-based. An outline of the steps: as §2
Experiment [20] deals with Candida albicans. Put plainly: Antifungal activity against Candida albicans at 50 ug/ml after 48 hrs by agar disk diffusion assay. Type of experiment: functional. Particulars: read-out: DIZ. An outline of the steps:
as §4

Experiment [21] relates to B16-F10. The experiment can be described thus: Cytotoxicity against mouse B16F10 cells up to 50 ug/ml after 48 hrs by SRB assay. Type of experiment: functional, cell-based. An outline of the steps: as §2
The subject of experiment [22] is Staphylococcus aureus. The experiment can be described thus: Antibacterial activity against Staphylococcus aureus at 50 ug/ml after 24 hrs by agar disk diffusion assay. Particulars: read-out: DIZ. Type of experiment: functional. An outline of the steps:
as §1

In experiment [23] the test system is Klebsiella pneumoniae. The experiment can be described thus: Antibacterial activity against Klebsiella pneumoniae at 50 ug/ml after 24 hrs by agar disk diffusion assay. Format: functional. Conditions: read-out: DIZ. The method in brief: as §3
Experiment [24] relates to Enterococcus faecalis. The experiment can be described thus: Antibacterial activity against Enterococcus faecalis at 50 ug/ml after 24 hrs by agar disk diffusion assay. Particulars: read-out: DIZ. Type of experiment: functional. The method in brief:
as §1

The test system of experiment [25] is A549. Put plainly: Cytotoxicity against human A549 cells up to 50 ug/ml after 48 hrs by SRB assay. Format: functional, cell-based. An outline of the steps: as §2
In experiment [26] the test system is Aspergillus niger. Put plainly: Antifungal activity against Aspergillus niger at 50 ug/ml after 48 hrs by agar disk diffusion assay. Type of experiment: functional. Conditions: read-out: DIZ. An outline of the steps: as §4
Experiment [27] concerns Escherichia coli. Put plainly: Antibacterial activity against Escherichia coli at 50 ug/ml after 24 hrs by agar disk diffusion assay. Format: functional. Conditions: read-out: DIZ. An outline of the steps: as §3
The subject of experiment [28] is SK-OV-3. Put plainly: Cytotoxicity against human SKOV3 cells up to 50 ug/ml after 48 hrs by SRB assay. Format: functional, cell-based. An outline of the steps:
as §2

In experiment [29] the test system is A549. Put plainly: Ratio of cisplatin IC50 to compound IC50 for human A549 cells. Format: functional.
The test system of experiment [30] is HCT-15. The experiment can be described thus: Ratio of cisplatin IC50 to compound IC50 for human HCT15 cells. Type of experiment: functional.
For the next experiment, the species on record is Homo sapiens. The experiment can be described thus: Ratio of cisplatin IC50 to compound IC50 for human SK-MEL-12. Type of experiment: functional.
Experiment [31] relates to HCT-15. Put plainly: Cytotoxicity against human HCT15 cells after 48 hrs by SRB assay. Particulars: HCT-15, 48 h. Type of experiment: functional, cell-based. An outline of the steps:
as §2

≈ marks a conversion by molar mass, not a printed value.

Usually MIC stands for the lowest concentration found to suppress growth. Higher therefore signals a less susceptible organism. The term IC50 denotes the concentration that inhibits the measured activity by half. As for `CCOC(=O)c1c(N)nc2c(c1-c1cc3ccccc3nc1Cl)CCc1c-2[nH]c2ccc(C)cc12`, the MIC in the experiment on Staphylococcus aureus [1] was 25 µg/mL (≈ 51.8 µM); in the experiment on Enterococcus faecalis [2] it was 25 µg/mL (≈ 51.8 µM); against Candida albicans [11], more than 100 µg/mL; in the experiment on Aspergillus niger [12] it was more than 100 µg/mL; in the experiment with Klebsiella pneumoniae [14] it was 25 µg/mL (≈ 51.8 µM); against Escherichia coli [17] it was 25 µg/mL (≈ 51.8 µM). Also, the IC50 is 18.6 µg/mL (≈ 38.5 µM) in the experiment on SK-OV-3 [3]; “Not Active” in the experiment with HCT-15 [4]; 20.5 µg/mL (≈ 42.4 µM) in the experiment on B16-F10 [7]; 17.6 µg/mL (≈ 36.5 µM) with A549 [13]; 330.25 µg/mL (≈ 684 µM) in experiment [15]; 27.7 µg/mL (≈ 57.3 µM) in experiment [18]. The zone of inhibition at 25 µg/mL in the experiment with Escherichia coli [5] is 23 mm; in the experiment with Staphylococcus aureus [6] it was 25 mm; in the experiment on Klebsiella pneumoniae [8], 26 mm; in the experiment on Candida albicans [9], 11 mm; with Aspergillus niger [10] it was 7 mm; in the experiment with Enterococcus faecalis [16], 24 mm.

Turning to `CCOC(=O)c1c(N)nc2c(c1-c1ccc(N(C)C)cc1)CCc1c-2[nH]c2ccc(C)cc12`, the MIC in the experiment with Staphylococcus aureus [1] is 50 µg/mL (≈ 113 µM); in the experiment on Enterococcus faecalis [2], 50 µg/mL (≈ 113 µM); with Candida albicans [11], more than 100 µg/mL; against Aspergillus niger [12], more than 100 µg/mL; in the experiment on Klebsiella pneumoniae [14] it was 50 µg/mL (≈ 113 µM); with Escherichia coli [17], 50 µg/mL (≈ 113 µM). The IC50 entry (in experiment [19]; with HCT-15 [4]; in the experiment with B16-F10 [21]; in the experiment on A549 [25]; with SK-OV-3 [28]) was “Not Active” each time. Besides, the zone of inhibition at 50 µg/mL worked out at 5 mm in the experiment with Candida albicans [20]; 21 mm in the experiment with Staphylococcus aureus [22]; 22 mm in the experiment on Klebsiella pneumoniae [23]; 18 mm with Enterococcus faecalis [24]; 7 mm with Aspergillus niger [26]; 19 mm in the experiment with Escherichia coli [27].

On to `Cc1ccc2[nH]c3c(c2c1)CCc1c-3nc(N)c(C#N)c1-c1cc2ccccc2nc1Cl`, for which the MIC in the experiment with Staphylococcus aureus [1] is 25 µg/mL (≈ 57.4 µM); against Enterococcus faecalis [2], 25 µg/mL (≈ 57.4 µM); in the experiment on Candida albicans [11], more than 100 µg/mL; in the experiment on Aspergillus niger [12] it was more than 100 µg/mL; against Klebsiella pneumoniae [14] it was 25 µg/mL (≈ 57.4 µM); with Escherichia coli [17], 25 µg/mL (≈ 57.4 µM). Also, the IC50 in the experiment on SK-OV-3 [3] worked out at 21.9 µg/mL (≈ 50.3 µM); in the experiment with B16-F10 [7], 5.89 µg/mL (≈ 13.5 µM); with A549 [13], 3.72 µg/mL (≈ 8.53 µM); in [15], 163.07 µg/mL (≈ 374 µM); in the experiment on HCT-15 [31] it was 4.43 µg/mL (≈ 10.2 µM); in [18] it was 4.48 µg/mL (≈ 10.3 µM). In addition, the zone of inhibition at 25 µg/mL worked out at 23 mm with Escherichia coli [5]; 25 mm with Staphylococcus aureus [6]; 25 mm in the experiment on Klebsiella pneumoniae [8]; 10 mm with Candida albicans [9]; 6 mm in the experiment with Aspergillus niger [10]; 24 mm with Enterococcus faecalis [16]. Further, the “Ratio IC50” value in the experiment with A549 [29] was found to be 1.51; in the experiment with HCT-15 [30], 1.79; in the experiment filed under Homo sapiens it was 2.32.

As for `Cc1ccc2[nH]c3c(c2c1)CCc1c-3nc(N)c(C#N)c1-c1cccnc1`, the MIC is 50 µg/mL (≈ 142 µM) against Staphylococcus aureus [1]; 50 µg/mL (≈ 142 µM) against Enterococcus faecalis [2]; more than 100 µg/mL with Candida albicans [11]; more than 100 µg/mL against Aspergillus niger [12]; 50 µg/mL (≈ 142 µM) in the experiment with Klebsiella pneumoniae [14]; 50 µg/mL (≈ 142 µM) with Escherichia coli [17]. For the same compound, the IC50 in the experiment with SK-OV-3 [3] is 10.6 µg/mL (≈ 30.1 µM); in the experiment on B16-F10 [7], 13.7 µg/mL (≈ 39 µM); with A549 [13], 16.1 µg/mL (≈ 45.9 µM); in experiment [15], 511.24 µg/mL (≈ 1450 µM); in the experiment with HCT-15 [31] it was 47.6 µg/mL (≈ 136 µM); in [18], 16.6 µg/mL (≈ 47.3 µM). For the same compound, the zone of inhibition at 50 µg/mL in the experiment with Candida albicans [20] came to 5 mm; in the experiment with Staphylococcus aureus [22], 20 mm; in the experiment with Klebsiella pneumoniae [23] it was 18 mm; in the experiment with Enterococcus faecalis [24], 20 mm; in the experiment with Aspergillus niger [26], 3 mm; in the experiment on Escherichia coli [27], 19 mm.
